Series [1] deals with TrxR in T. vaginalis. The note with it: read-out: IC50, TrxR inhibition; cited from earlier work.
Series [2] has as its system T. vaginalis F1623. The conditions noted are these: previously discovered; cited from earlier work.
Series [3] concerns HeLa cells. As to the kind of experiment: Cytotoxicity assay in human HeLa cells. The class given is cell-based. The conditions noted are these: for human cytotoxicity: HeLa cells, 48 h, described in words (Fig. 2-4).
Series [4] has as its system T. vaginalis strains (four MzS, four MzR). Kind of series: Drug susceptibility of Mz-sensitive and Mz-resistant T. vaginalis lines. The series is classed as cell-based, Trichomonas vaginalis. The note with it: for activity against Mz-resistant T. vaginalis lines: four Mz-resistant clinical isolates. The gist of the method:
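Trophozoites were cultured at 37 °C in TYM Diamond's medium with 180 μM ferrous ammonium sulphate. Compound stocks were diluted in PBS to 75 μM, then serially diluted 1:3. Plates held 5 × 10^3 trophozoites/well and were incubated 24 h at 37 °C anaerobically. ATP luminescence (BacTiter-Glo) read growth and viability, and curves gave EC50. Replicates: n≥3, mean + SEM. MzS versus MzR groups were compared by unpaired t-test.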

The test system of series [5] is T. foetus. Kind of series: In vitro activity against T. foetus. The series is classed as cell-based. The note with it: compared with T. vaginalis F1623.
For series [6], the system named is sensitive T. vaginalis strain. Kind of series: Synergy of gold. The conditions noted are these: 24 h. The series is classed as cell-based, Trichomonas vaginalis.
For series [7], the system named is T. vaginalis F1623. Kind of series: T. vaginalis 24 h growth and survival assay. The series is classed as cell-based, Trichomonas vaginalis. The note with it: for trichomonacidal activity: T. vaginalis F1623, 24 h, described in words (Fig. 2-4); for reduced trichomonacidal activity compared to the chloride counterparts: bromide and iodide vs chloride complexes (4, 10).

For series [8], the system named is T. foetus D1. Kind of series: Murine vaginal trichomonad infection model. The series is classed as in vivo, BALB/cJ mice. The conditions noted are these: 4 days after infection, Wright-Giemsa stain.
For series [9] the following is noted: intravaginal administration compared to a single oral dose; cited from earlier work.
Where [10] appears, read: tributyl vs triethyl phosphine compound.

Entries after “also recorded” stand apart in the source; their conditions may differ.

The IC50 is the concentration that gives 50% inhibition.

For the molecule `CC(=O)OC[C@H]1O[C@@H]([S-])[C@H](OC(C)=O)[C@@H](OC(C)=O)[C@@H]1OC(C)=O.CCP(CC)CC.[Au+]` [AF, reference compound], in series [1], the IC50 was ~100 nM. Also, in [2], the “activity against T. vaginalis / trichomonads” value is given as “low μM range”. The human cytotoxicity result in series [3] is listed as “slightly more toxic against human cells than the parasite”. For the same molecule, in [4], the “activity against Mz-resistant T. vaginalis lines” value is “sensitive”. Besides, in [5], the “activity against T. foetus in vitro” value was “as active against T. foetus in vitro as they were against T. vaginalis”. Further, the “interference or synergy with the activity of Mz” value in [6] is reported as “neither compound 4 nor AF interfered or synergized”.
As to `OCC1OC([S-])C(O)C(O)C1O.[Au+]` (stereo not drawn) [ATG, 3,4,5-trihydroxy-6-(hydroxymethyl)oxane-2-thiolate gold (I), reference compound], in [7], the trichomonacidal activity result is reported as “barely showed activity”.
For the molecule `O.O=C([O-])CC([S-])C(=O)[O-].[Au+].[Na+].[Na+]` (stereo not drawn) [ATM, (1,2-Dicarboxyethylthio) disodium salt hydrate gold(I), reference compound], the trichomonacidal activity entry in series [7] is “barely showed activity”.
With `CC[P+](CC)(CC)[Au-][S]C(CC(=O)O)C(=O)O` (stereo not drawn) [Compound 2, S-Triethylphosphine gold(I) thiomalic acid], the trichomonacidal activity entry in series [7] was “improved trichomonacidal activity similar to AF”. The human cytotoxicity result in [3] was “toxic in human cells”.
On to `CC[P](CC)(CC)[Au][c]1n(-c2c(C)cc(C)cc2C)cc[n+]1-c1c(C)cc(C)cc1C.[Cl-]` [Compound 3, [Triethylphosphine-(bis(2,4,6-trimethylphenyl)imidazol-2-ylidene)]gold(I) chloride], for which, in series [7], the trichomonacidal activity result is given as “did not enhance trichomonacidal activity”. In series [3], the human cytotoxicity result was “strongly increased human cytotoxicity”.
For the molecule `CCP(CC)CC.[Au+].[Cl-]` [Compound 4, (Tri-n-ethylphosphine)gold(I) chloride], in series [7], the trichomonacidal activity entry is “slightly increased activity against T. vaginalis; also recorded: low μM range”. For the same molecule, the human cytotoxicity entry in series [3] is reported as “markedly reduced human cytotoxicity; also recorded: decreased human cytotoxicity”. Besides, in [4], the “activity against Mz-resistant T. vaginalis lines” value is reported as “sensitive”. For the same molecule, the “activity against T. foetus in vitro” value in series [5] is recorded as “as active against T. foetus in vitro as they were against T. vaginalis”. Besides, the “histological analysis of vaginal tract” value in series [8] is “disappearance of T. foetus trophozoites from the vaginal lumen”. Moreover, the “interference or synergy with the activity of Mz” value in series [6] is reported as “neither compound 4 nor AF interfered or synergized”.
On to `C[P+](C)(C)[Au-][Cl]` [Compound 10, (Tri-n-methylphosphine)gold(I) chloride], for which the trichomonacidal activity entry in [7] was “low μM range”. For the same molecule, the human cytotoxicity entry in series [3] is on record as “decreased human cytotoxicity”. Also, the “activity against Mz-resistant T. vaginalis lines” value in series [4] is recorded as “sensitive”. In series [5], the “activity against T. foetus in vitro” value is “as active against T. foetus in vitro as they were against T. vaginalis”.
In the case of `C[P+](C)(C)[Au-][P+](C)(C)C.[Cl-]` [Compound 13, Bis(trimethylphosphine)gold(I) chloride], the trichomonacidal activity entry in [7] is listed as “as or moderately more active”. Besides, in series [3], the human cytotoxicity entry is on record as “as or moderately more active”.
In the case of `CCC[P+](CCC)(CCC)[Au-][P+](CCC)(CCC)CCC.[Cl-]` [Compound 15, Bis(tri-n-propylphosphine)gold(I) chloride], the trichomonacidal activity result in series [7] is “as or moderately more active”. Moreover, the human cytotoxicity entry in [3] is “as or moderately more active”.
Regarding `CC(C)[P+]([Au-][P+](C(C)C)(C(C)C)C(C)C)(C(C)C)C(C)C.[Cl-]` [Compound 16, Bis(triisopropylphosphine)gold(I) chloride], the trichomonacidal activity entry in series [7] is listed as “as or moderately more active”. Besides, the human cytotoxicity entry in [3] is listed as “as or moderately more active”.
As to `CC(C)(C)[PH+](C(C)(C)C)C(C)(C)C.[Cl][Au]` [Compound 17, (Tri-tert-butylphosphine)gold(I) chloride], the trichomonacidal activity result in [7] is “inactive”. Further, the human cytotoxicity result in [3] was “inactive”.
Consider `Cc1ncc([N+](=O)[O-])n1CCO` [Mz, metronidazole, reference compound], for which the “loss in Mz susceptibility” value in series [4] (four Mz-resistant lines compared to four susceptible lines) is reported as 20- to 100 fold. The “decrease in systemic exposure” value in series [9] is on record as 96–98%.
Consider “(1-Thio-β-D-glucopyranosato) (triethylphosphine) gold(I) [Compound 1]”, for which, in series [7], the trichomonacidal activity result is listed as “improved trichomonacidal activity similar to AF”. In addition, the human cytotoxicity result in series [3] is listed as “toxic in human cells”.
As for “(2,3,4,6-Tetra-O-acetyl-1-thio-β-D-galacotopyranosato)(butylphosphine) gold(I) [Compound 5]”, in series [7] (setting [10]), the “lower activity against T. vaginalis than triethyl partner” value is ~ 10 fold. Besides, in series [3] (setting [10]), the “lower activity against human cells than triethyl partner” value was ~ 10 fold.
As to “(Tri-n-butylphosphine)gold(I) chloride [Compound 9]”, the trichomonacidal activity entry in series [7] is “abolished all activity; also recorded: inactive”. Moreover, the human cytotoxicity entry in series [3] was “abolished all activity; also recorded: inactive”.
“(Tri-n-propylphosphine)gold(I) chloride [Compound 11]”: in series [7], the trichomonacidal activity entry is given as “low μM range”. In series [3], the human cytotoxicity result was “decreased human cytotoxicity”.
Regarding “(Triethylphosphine)gold(I) bromide [Compound 24]”, the “reduced trichomonacidal activity compared to the chloride counterparts” value (“reduced trichomonacidal activity” below) in series [7] was 5- to 10 fold.
With “(Triethylphosphine)gold(I) iodide [Compound 26]”, the “reduced trichomonacidal activity” value in series [7] is recorded as 5- to 10 fold.
For the molecule “(Triisopropylphosphine)gold(I) chloride [Compound 12]”, the trichomonacidal activity entry in series [7] was “low μM range”. Further, the human cytotoxicity entry in series [3] is “decreased human cytotoxicity”.
As for “(Trimethylphosphine)gold(I) bromide [Compound 23]”, the “reduced trichomonacidal activity” value in [7] is 5- to 10 fold.
For “(Trimethylphosphine)gold(I) iodide [Compound 25]”, the “reduced trichomonacidal activity” value in series [7] is reported as 5- to 10 fold.
As to “Bis(triethylphosphine)gold(I) chloride [Compound 14]”, the trichomonacidal activity result in series [7] is on record as “as or moderately more active”. For the same molecule, the human cytotoxicity result in [3] is given as “as or moderately more active”.

Values taken from PMC9309012 (Journal of medicinal chemistry, 2021).
